What was measured:
trypsin [1] = target: T1, trypsin (Bos taurus, UniProt P00760); type: biochemical; conditions: pH 7.2
T1 sequence (P00760 24-246): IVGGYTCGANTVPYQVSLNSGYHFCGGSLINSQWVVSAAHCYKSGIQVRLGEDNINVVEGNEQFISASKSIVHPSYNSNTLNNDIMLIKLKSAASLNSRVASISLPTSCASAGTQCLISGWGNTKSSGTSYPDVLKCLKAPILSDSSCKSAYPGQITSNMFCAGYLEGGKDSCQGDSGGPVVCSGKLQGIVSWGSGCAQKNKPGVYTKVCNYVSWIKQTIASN
Outline: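 Trypsin (78% active by p-nitrophenyl p-guanidobenzoate titration) hydrolysing α-N-benzoyl-L-arginine-p-nitroanilide at 25 °C, [S0] ≪ KM, in 0.1 M buffers (potassium phosphate at pH 7.2; sodium acetate at pH 5.0). At pH 7.2: 88.0 μM substrate, 0.17 μM trypsin, 3.3% DMSO. Inhibitor was added last. Initial rates were taken within 0.5–1 min and fitted to d[P]/dt = vo·Ki/([I]+Ki), ≥3 determinations. Effective molarity = KHK(obs)/KH1.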

[2] = Hydration constants by quantitative 13C NMR; type: physicochemical; conditions: pH 3.0, 13C NMR
[3] = 13C NMR of stability / Schiff base formation by the free glyoxal inhibitor; type: physicochemical
trypsin [4] = target: T1, trypsin; test: 13C NMR of trypsin catalysed breakdown of bound glyoxal inhibitor; type: biochemical; conditions: pH 7.2, in the presence of trypsin

## NC(N)=NCCC[C@H](NC(=O)OCc1ccccc1)C(=O)O [Z-Arg-COOH]
Trypsin [1]
  Tighter binding than Z-Lys-COOH: ~ 2 fold

## NCCCC[C@H](NC(=O)OCc1ccccc1)C(=O)[13CH]=O [Z-Lys-CO^13CHO]
[2]
  KH1obs, glyoxal aldehyde carbon: 97±7
[3]; pH 3.0, 64 h at 25 °C
  Stability of NMR signals: no change in the intensity of the NMR signals
[3]; pH 3, storage ~1 year
  t1/2 of decrease of inhibitor signals on storage: 1850 ± 228 h
[3]; pH 7.2, 25 °C
  Half life of Schiff base formation: 11.2 h
[3]; pH 7.2, 25 °C, 20 mM potassium phosphate buffer
  1st order rate constant of Schiff base formation: 0.062 ± 0.016 h⁻¹
[3]; pH 10.4
  Half life of Schiff base formation: 0.15 h
[3]; pH 10.4, 20 mM sodium bicarbonate buffer
  1st order rate constant of Schiff base formation: 4.7 ± 0.7 h⁻¹
Trypsin [4]
  t1/2 of conversion of trypsin-bound inhibitor to α-hydroxycarboxylic acid: 2.9 h

## NCCCC[C@H](NC(=O)OCc1ccccc1)[13C](=O)C=O [Z-Lys-^13COCHO]
[3]; corrected to pH 7.2
  Half life of Schiff base formation allowing for pH 7.0 instead of 7.2: 14.5 h
[3]; pH 7.0
  Half life of Schiff base formation: 23.0 h
[3]; pH 7.0, 25 °C, 20 mM potassium phosphate buffer
  1st order rate constant of Schiff base formation: 0.030±0.004 h^−^1

— PMC5600458 (Biochemistry and Biophysics Reports, 2016)
